From PubChem BioAssay
Active and inactive are the calls of the source.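 Rule for the calls, unless noted: active = inhibition at or above 50% at 10 µM; inactive = inhibition below 50%.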

Tests used:
[1] = inhibitors of TNFa-induced NFkB p65 translocation, primary screen, imaging, HUVEC, MLSMR starter and 10KST1 sets (AID 438;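 active = inhibition above 20% together with a positive visual image hit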;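 note: compound added about 3h40 before a 20 min TNFalpha stimulation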;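 for inhibition: signal is the nuclear over cytoplasmic p65 intensity ratio per well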); details: HUVEC TNFa-induced p65 nuclear translocation; cell count: measured here: nuclei count (cytotoxicity indicator), at 2.08 µM; inhibition: at 2 µM, stronger effect = higher value, 0% TNFa-plus-vehicle, 100% no-TNFa wells
[2] = inhibitors of mutant huntingtin aggregation, primary screen, imaging, exon1htt(103Q)mCFP cells, high-content imaging (AID 483;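 active = visual image review flags a hit and inhibition of aggregation exceeds 20%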;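 note: compound exposure lasted 3 days before fixation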;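 for nuclei count: percent of the per-plate median nuclei count of sample wells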); details: exon1htt(103Q)mCFP cell line, aggregate imaging, at 2 µM; inhibition of aggregation: stronger effect = higher value; nuclei count: measured here: cell count, toxicity
[3] = inhibitors of E-selectin induction by TNFa, primary screen, imaging, HUVEC, immunofluorescence, MLSMR starter and 10KST1 sets (AID 487;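 active = visually confirmed hit in the image check and inhibition above 20%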;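 for inhibition: signal is fraction of cell area covered by stained E-selectin grains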;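 for nuclei count: 100% = median nuclei count of all wells on the same plate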); details: HUVEC TNFalpha-induced E-selectin immunofluorescence imaging, at 2 µM; inhibition: stronger effect = higher value; nuclei count: measured here: cell number, toxicity
[4] = target: Voltage-gated potassium channel subunit beta-2 (Rattus norvegicus) (UniProt P62483); assay: KvBeta enzyme negative modulators, primary screen, biochemical, NADPH fluorescence (AID 622;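 active = fluorescence slope higher than the sample average by over 3 SD, cut at about -0.22 in these data, passing the limit was not always enough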;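 note: slope of raw intensity against log time taken from 70 to 1610 s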); details: recombinant KvBeta, 4-cyanobenzaldehyde reduction, at 10 µM, stronger effect = higher value
Sequence of Voltage-gated potassium channel subunit beta-2 (Rattus norvegicus) (P62483 whole entry, looked up): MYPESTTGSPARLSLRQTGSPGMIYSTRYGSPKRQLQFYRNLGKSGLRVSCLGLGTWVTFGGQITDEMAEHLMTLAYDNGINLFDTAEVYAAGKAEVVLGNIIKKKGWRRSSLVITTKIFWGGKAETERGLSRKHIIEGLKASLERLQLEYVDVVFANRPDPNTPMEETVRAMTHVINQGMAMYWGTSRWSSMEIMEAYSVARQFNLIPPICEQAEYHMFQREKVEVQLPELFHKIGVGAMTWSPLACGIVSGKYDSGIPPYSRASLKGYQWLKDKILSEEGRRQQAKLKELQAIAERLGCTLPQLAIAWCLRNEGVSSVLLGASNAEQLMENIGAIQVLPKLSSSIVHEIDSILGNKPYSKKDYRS

[5] = target: Voltage-gated potassium channel subunit beta-2 (Rattus norvegicus) (UniProt P62483); assay: KvBeta positive modulators, primary screen, biochemical, NADPH fluorescence (AID 623;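 active = NADPH fluorescence slope more negative than the mean of all samples by about 3 SD, 99.7% confidence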;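 note: fluorescence intensity change per second fitted from 20 to 320 s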); details: Recombinant KvBeta, NADPH fluorescence decrease slope, 10 min; at 10 µM; stronger effect = lower value
[6] = target: Muscarinic acetylcholine receptor M4 (Homo sapiens) (UniProt P08173); assay: compounds altering M4/GIRK thallium flux, either direction, primary screen, M4 allosteric agonist project, cell-based, HEK293 M4/GIRK, BTC-AM (AID 625;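 active = fluorescence slope after compound addition differing from the mean of all tested samples at 99.7% confidence, mostly higher but some lower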;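 note: thallium influx through GIRK channels coupled to M4 in HEK293 cells with BTC-AM dye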); details: at 10 µM, actives lie on both sides
Sequence of Muscarinic acetylcholine receptor M4 (Homo sapiens) (P08173 whole entry, looked up): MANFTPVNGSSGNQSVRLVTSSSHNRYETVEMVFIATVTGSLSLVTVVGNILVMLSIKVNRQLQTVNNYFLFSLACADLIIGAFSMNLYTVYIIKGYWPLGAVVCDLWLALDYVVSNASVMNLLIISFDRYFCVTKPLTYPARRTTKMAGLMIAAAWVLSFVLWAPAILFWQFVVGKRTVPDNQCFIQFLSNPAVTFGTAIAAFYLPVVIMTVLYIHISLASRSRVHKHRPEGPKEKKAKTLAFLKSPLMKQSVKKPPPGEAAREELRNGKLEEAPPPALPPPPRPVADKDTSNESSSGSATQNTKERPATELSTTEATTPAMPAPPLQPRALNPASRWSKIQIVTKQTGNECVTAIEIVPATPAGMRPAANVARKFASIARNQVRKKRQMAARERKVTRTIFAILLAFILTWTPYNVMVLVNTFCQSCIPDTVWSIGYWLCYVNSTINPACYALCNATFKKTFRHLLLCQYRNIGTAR
Method in brief: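 Material – HEK293 cells with M4 receptor and GIRK channels · Buffer or medium – pH 7.3 thallium assay buffer · Doses – one dose, 10 µM final · Timing – cells overnight at 37 °C, BTC-AM loading 1 h, reads 2 min total · Measured by – kinetic fluorescence with BTC-AM dye · Controls – carbachol and DMSO controls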

[7] = inhibitors of Sendai virus-induced IRF3 signaling, primary screen, TLR/RLR signaling modifier project, cell-based, Sendai virus stimulus, luciferase, 10K MLSCN set (AID 602276); details: HEK293 RL24 IRF3 luciferase reporter, at 10 µM, stronger effect = higher value;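 note: firefly luciferase from ISG56 promoter only with Renilla not read in this screen; 0% = Sendai virus plus DMSO and 100% = medium plus DMSO without virus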
[8] = inhibitors of poly I:C-induced TLR3 signaling, primary screen, cell-based, poly I:C stimulus, luciferase, 10K MLSCN set (AID 602277;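 active = inhibition of the reporter signal at or above 50%; inactive = inhibition below 50%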); details: HEK293-TLR3 RL24 IRF3 luciferase reporter, at 10 µM, stronger effect = higher value

| SMILES | cell count [1] | inhibition [1] | inhibition of aggregation [2] | nuclei count [2] [%] | inhibition [3] | nuclei count [3] [%] | fluorescence slope [4] | NADPH fluorescence slope [5] | fluorescence slope [6] | inhibition [7] | inhibition [8] |
| --- | --- | --- | --- | --- | --- | --- | --- | --- | --- | --- | --- |
| Cc1ccccc1NC(=O)c1c(F)c(F)c(F)c(F)c1F | 490 | -6% (inactive) | -11.8% (inactive) | 98.6 | -102% (inactive) | 135 | -0.565 (inactive) | -8.2e-05 (inactive) | 0.00407 (inactive) | 12.8% (inactive) | 11.6% (inactive) |
| CCOC(=O)c1sc2nc(C)cc(C)c2c1N | 443 | 8.7% (inactive) | -13.6% (inactive) | 111 | -26% (inactive) | 127 | -0.105 (inactive) | -1.9e-05 (inactive) | 0.00463 (inactive) | -33.2% (inactive) | -45.5% (inactive) |
| O=C(c1ccc(Cl)cc1)C1CCN(C(=O)NC2CCCCC2)CC1 | 456 | -15% (inactive) | 13.9% (inactive) | 86.5 | -37.3% (inactive) | 104 | -0.541 (inactive) | -1.3e-05 (inactive) | 0.00452 (inactive) | 4.14% (inactive) | -12.4% (inactive) |
| COc1ccc(-n2ncc3c(NCc4ccccn4)ncnc32)cc1 | 463 | -1.9% (inactive) | 7.6% (inactive) | 94 | 14.4% (inactive) | 102 | -0.541 (inactive) | -4e-05 (inactive) | 0.0051 (inactive) | -12.7% (inactive) | -61.6% (inactive) |
| CCCCN(C)Cc1c(C)[nH]c2c(Cl)cccc2c1=O | 326 | -0.2% (inactive) | 0.9% (inactive) | 92.1 | -38.6% (inactive) | 92.3 | -0.434 (inactive) | 3.3e-05 (inactive) | 0.00844 (inactive) | 7.84% (inactive) | 23.5% (inactive) |
| CS(=O)(=O)N1CCN(CC2CC3C=CC2C3)CC1 (stereo not drawn) | 367 | -3% (inactive) | -5.6% (inactive) | 94.8 | -18.9% (inactive) | 123 | -0.199 (inactive) | -2e-05 (inactive) | 0.00684 (inactive) | 14.1% (inactive) | 25.1% (inactive) |
| CC(=O)N1CCc2cc(S(=O)(=O)CCC(=O)N3CCN(C(=O)c4ccco4)CC3)ccc21 | 519 | 2.2% (inactive) | 7.5% (inactive) | 105 | -51.9% (inactive) | 116 | -0.413 (inactive) | -4e-05 (inactive) | 0.00737 (inactive) | 12.3% (inactive) | 17.8% (inactive) |
| CC(C)OC(=O)CSc1nnc(Cc2ccccc2)n1Cc1ccco1 | 726 | 28.5% (active) | -13% (inactive) | 106 | 44% (inactive) | 100 | -0.419 (inactive) | -2.4e-05 (inactive) | 0.0048 (inactive) | 10.9% (inactive) | 6.75% (inactive) |
| CC1CCN(C(=O)Cn2c(=O)oc3ccccc32)CC1 | 322 | -0.6% (inactive) | 15.4% (inactive) | 100 | -222% (inactive) | 104 | -0.57 (inactive) | 4.8e-06 (inactive) | 0.00554 (inactive) | -14.5% (inactive) | -12.5% (inactive) |
| CN1C(=O)C2(NCCc3c2[nH]c2ccccc32)c2ccccc21 (stereo not drawn) | 583 | 0.7% (inactive) | -4.1% (inactive) | 99.3 | -4.8% (inactive) | 90.7 | -0.482 (inactive) | -0.000314 (inactive) | 0.00214 (inactive) | 20% (inactive) | 34.7% (inactive) |
| Cc1nc(NC2=NCN(CCCN3CCOCC3)CN2)nc2c(C)cccc12 | 552 | 12.1% (inactive) | 0.1% (inactive) | 73.7 | 35.4% (inactive) | 97.1 | -0.571 (inactive) | -6.5e-05 (inactive) | 0.00567 (inactive) | 26.7% (inactive) | 31.4% (inactive) |
| CCOc1cc(C2C(C(=O)OC(C)C)=C(C)N=C3SCCC(=O)N32)ccc1OC(C)=O (stereo not drawn) | 284 | 5.8% (inactive) | 8.8% (inactive) | 105 | 1.9% (inactive) | 105 | -0.42 (inactive) | -0.000412 (inactive) | 0.00512 (inactive) | 11.7% (inactive) | 24% (inactive) |
| CCc1ccc2oc(-c3cc(N)ccc3Cl)nc2c1 | 563 | -33.7% (inactive) | 3% (inactive) | 98.1 | -53.6% (inactive) | 110 | -0.298 (inactive) | 8.8e-06 (inactive) | 0.006 (inactive) | -31.8% (inactive) | -60.1% (inactive) |
| CC(=O)Nc1c(Cl)n(C(C)=O)c2ccccc12 | 432 | -1% (inactive) | -9.1% (inactive) | 100 | -3.8% (inactive) | 103 | -0.304 (inactive) | -2.6e-05 (inactive) | 0.00935 (inactive) | 27.6% (inactive) | 21% (inactive) |
| COc1ccc(-c2nnc3ccc(SC(C(C)=O)C(C)=O)nn23)cc1OC | 605 | -17% (inactive) | 14.3% (inactive) | 100 | -47.2% (inactive) | 94 | -0.348 (inactive) | -5.5e-05 (inactive) | 0.00579 (inactive) | 13.7% (inactive) | 13.4% (inactive) |
| CN(C(=O)c1c(Cl)nc2sccn12)C1CCCCC1 | 456 | 9.8% (inactive) | -13.5% (inactive) | 104 | -498% (inactive) | 162 | -0.464 (inactive) | -5.9e-05 (inactive) | 0.00592 (inactive) | 10.8% (inactive) | 6.58% (inactive) |
| Cc1nc(SCC(=O)N2CCC(C(N)=O)CC2)n[nH]1 | 516 | -17.1% (inactive) | -2.4% (inactive) | 98.4 | -33.4% (inactive) | 119 | -0.581 (inactive) | -5.6e-05 (inactive) | 0.00602 (inactive) | -0.32% (inactive) | -1.6% (inactive) |
| O=C1c2ccccc2NC(c2ccco2)N1O (stereo not drawn) | 426 | 3% (inactive) | -3.7% (inactive) | 110 | -169% (inactive) | 132 | -0.579 (inactive) | -2.1e-05 (inactive) | 0.006 (inactive) | 8.36% (inactive) | 10.8% (inactive) |
| CC(C)CCn1c(SCC#N)nc2c(sc3ccccc32)c1=O | 718 | -3.6% (inactive) | 0.6% (inactive) | 117 | -60.1% (inactive) | 119 | -0.485 (inactive) | -2.4e-05 (inactive) | 0.00662 (inactive) | 6.8% (inactive) | 14.8% (inactive) |
| COCC(=O)Nc1sc2c(c1C(=O)OC)CCC(C)C2 (stereo not drawn) | 421 | 5.5% (inactive) | -7.6% (inactive) | 94.2 | -127% (inactive) | 126 | -0.471 (inactive) | -3.9e-05 (inactive) | 0.00475 (inactive) | 16.5% (inactive) | -17% (inactive) |
| CCOC(=O)C(CC)(CCC(=O)O)c1csc(N)n1 (stereo not drawn) | 518 | 9.6% (inactive) | -2.8% (inactive) | 91.6 | 14.4% (inactive) | 98.1 | -0.518 (inactive) | -3.9e-05 (inactive) | 0.00527 (inactive) | 13.6% (inactive) | 18% (inactive) |
| COc1ccc(CNc2nc(SCC(=O)NCc3ccco3)nc3ccccc23)cc1 | 705 | 0.9% (inactive) | -24.8% (inactive) | 104 | -50.5% (inactive) | 99.3 | -0.484 (inactive) | 9.7e-05 (inactive) | 0.00602 (inactive) | -0.825% (inactive) | 2.94% (inactive) |
| COc1ccc(-c2cc3nc(C)c(CCC(=O)NCc4ccco4)c(C)n3n2)c(OC)c1 | 393 | 4.9% (inactive) | -18.2% (inactive) | 105 | -25% (inactive) | 83.7 | -0.443 (inactive) | -0.00019 (inactive) | 0.00532 (inactive) | 12.2% (inactive) | 11.7% (inactive) |
| COC(=O)c1cc(NC(=O)C2CC=CCC2C(=O)O)cc(C(=O)OC)c1 (stereo not drawn) | 800 | -6.9% (inactive) | -7.4% (inactive) | 108 | 5.2% (inactive) | 97.7 | -0.536 (inactive) | -4.3e-05 (inactive) | 0.00439 (inactive) | 9.55% (inactive) | 7.94% (inactive) |
| CCOC(=O)Cc1nn2c(=O)cc(C)nc2s1 | 728 | -22.9% (inactive) | 6.2% (inactive) | 118 | 2.2% (inactive) | 94.9 | -0.474 (inactive) | 0.000188 (inactive) | 0.00652 (inactive) | 2.1% (inactive) | 11.1% (inactive) |
| C=CCn1c(SCc2ccc3nonc3c2)nnc1-c1cccs1 | 644 | -14% (inactive) | 3.4% (inactive) | 91.6 | 13.9% (inactive) | 92.9 | -0.384 (inactive) | 4.9e-05 (inactive) | 0.00442 (inactive) | 15% (inactive) | 17.7% (inactive) |
| O=C(CNC(=O)c1cccs1)NCCN1CCN(c2ccccc2F)CC1 | 585 | -8.2% (inactive) | -28.3% (inactive) | 99.6 | -19.1% (inactive) | 106 | -0.451 (inactive) | -3.9e-05 (inactive) | 0.00484 (inactive) | 19.5% (inactive) | 17.5% (inactive) |
| O=C(CSc1nc2[nH]ncc2c(=O)n1-c1ccccc1Br)NCc1ccco1 | 517 | -24% (inactive) | -8.3% (inactive) | 83.4 | -15.2% (inactive) | 95 | -0.549 (inactive) | -3.1e-05 (inactive) | 0.00777 (inactive) | 22.2% (inactive) | 28.1% (inactive) |
